Screens: PubChem BioAssay, several laboratories
The list is not random: actives were taken first. Their share in the collection is about 2.2%.
CXCR6 inh: blocks human CXCR6 beta-arrestin recruitment; O00574; AID 602244; CHO-K1 PathHunter CXCR6 beta-arrestin, luminescence; inhibition, % at 20 µM; hit rate 0.36% among 360,000; in the data active means inhibition above about 34%, passing the limit was not always enough;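 further: antagonist mode with CXCL16 agonist at 10 nM final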
Target sequence (O00574 whole entry, looked up): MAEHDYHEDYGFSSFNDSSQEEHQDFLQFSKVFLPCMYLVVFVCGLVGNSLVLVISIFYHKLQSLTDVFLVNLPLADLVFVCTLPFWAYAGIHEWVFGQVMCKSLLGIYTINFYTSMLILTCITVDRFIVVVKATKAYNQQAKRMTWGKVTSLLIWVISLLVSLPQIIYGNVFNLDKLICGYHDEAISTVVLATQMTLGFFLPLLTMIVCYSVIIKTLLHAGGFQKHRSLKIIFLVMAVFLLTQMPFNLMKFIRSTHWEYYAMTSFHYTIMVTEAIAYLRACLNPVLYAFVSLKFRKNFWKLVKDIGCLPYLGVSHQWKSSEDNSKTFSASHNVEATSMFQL
APJ antag: blocks the human apelin receptor APJ. inhibition, % at 20 µM. CHO-K1 APJ beta-arrestin complementation, luminescence. hit rate 0.32% among 330,000;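 active means inhibition above about 40% at 20 µM, limit read from the data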;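 further: cells challenged with 10 nM apelin-13 agonist together with compound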
CCR6 antag: blocks CCL20-driven beta-arrestin recruitment at human CCR6; hit rate 0.49% among 340,000; AID 493098; P51684; CHO-K1 CCR6 PathHunter beta-arrestin, luminescence, CCL20-stimulated; inhibition, % at 20 µM;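 active means compounds whose inhibition of the agonist-driven luminescence signal at 20 µM reaches about 50%, limit read from the data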;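 further: cells stimulated with CCL20 at 14 nM final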
EBI2 antag: blocks human EBI2 receptor beta-arrestin signaling. hit rate 0.81% among 360,000. inhibition, % at 5 µM. EBI2 beta-arrestin recruitment, luminescence, 7a,25-OHC stimulated; in the data active means inhibition above about 38%;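 further: enzyme fragment complementation signal reports receptor beta-arrestin coupling in cells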
APJ agonist: activates the human apelin receptor APJ; CHO-K1 APJ PathHunter beta-arrestin, luminescence; 0% DMSO wells, 100% apelin; P35414; activation, % at 20 µM; hit rate 0.11% among 330,000;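 active means activation more than six SD over the plate average, tested at 20 µM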
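Incubation: overnight seeding, 90 min compound at 25 °C, 1 h detection; test system: PathHunter CHO-K1 APJ (AGTRL-1) beta-arrestin reporter cells; amount: 1000 cells/well; doses: one dose, 20 µM compound, 1% DMSO; measured by: beta-gal luminescence; measure: agonist-driven arrestin binding to APJ; benchmarks: negative DMSO alone, positive Apelin-13 at 10 nM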
HTR2A ag: agonists of mouse serotonin 5-HT2A receptor (HTR2A). CHO-K1 mHTR2A beta-arrestin complementation, luminescence; percent of 30 µM serotonin response. hit rate 0.66% among 360,000. P35363. activation, % at 7.6 µM;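 active means activation above a run cutoff, the mean activation of all tested compounds plus 3 SD, cut at about 14% in these data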
Hits are given with their value; 0 = inactive; - = not tested or not shown.

SMILES | CXCR6 inh | APJ antag | CCR6 antag | EBI2 antag | APJ agonist | HTR2A ag
N#CC1=C(N)C(C#N)(C#N)C(c2ccncc2)C2CN(C(=O)OCc3ccccc3)CC=C12 (centres undefined) | 0 | 0 | 56 | 0 | 0 | 0
NC(Cc1ccc(Cl)cc1)c1csc(Nc2ccc(C(F)(F)F)cn2)n1 (centres undefined) | 0 | - | - | 0 | - | 0
Cc1cc(C)c2nc(SCC(=O)N3CC(=O)Nc4ccccc43)c(C#N)cc2c1 | 0 | 0 | 0 | 49 | 0 | 0
Cc1cccc(CC(=O)NCCS(=O)(=O)N2CCN(c3ccccc3)CC2)c1 | 0 | - | - | 0 | - | 0
O=C(Nc1cccc(Cl)c1N1CCCCC1)c1ccc2c(c1)OCCO2 | 0 | 0 | 0 | 0 | 0 | 0
COc1cc(/C=C2\SC(=S)N(Nc3ccccc3)C2=O)cc(OC)c1OC | 0 | 0 | 50.6 | 0 | 0 | 0
C=C1CC(COc2ccc3c(C)c(Cl)c(=O)oc3c2)(c2ccccc2)OC1=O (centres undefined) | 37.3 | - | 0 | 56.0 | - | 0
COc1cc(/C=C2\SC(=Nc3ccccc3)N(CCc3c[nH]c4ccccc34)C2=O)ccc1OC(C)C(=O)O (centres undefined) | 0 | 0 | 0 | 0 | 0 | 0
O=C(/C=C/c1cc(Br)ccc1O)c1ccco1 | 0 | 0 | 64.5 | 0 | 0 | 0
CCCCNC(=O)CSc1nc2ccc(Nc3nc(N4CCOCC4)nc(N4CCOCC4)n3)cc2s1 | 0 | 0 | 0 | 0 | 0 | 0
CN(CCO)c1ccc(C=NNc2ccc([N+](=O)[O-])cc2S(=O)(=O)Nc2ccccc2C(=O)O)cc1 | 0 | 0 | 62.5 | 0 | 0 | 0
N#Cc1ccc(OCC(=O)N2CCN(c3ccc(C(F)(F)F)cn3)CC2)cc1 | 0 | 0 | 0 | 58.6 | 0 | 0
CCN(CC)S(=O)(=O)c1ccc(OC)c(NC(=O)COc2ccccc2[N+](=O)[O-])c1 | 0 | 0 | 0 | 0 | 0 | 0
CCOC(CN=c1nc(N(C)C)ss1)OCC | 60 | - | 92 | 0 | - | 0
Cc1ccc(C(=O)COC(=O)CCC(=O)Nc2cc(Cl)ccc2Cl)cc1[N+](=O)[O-] | 0 | 0 | 62.3 | 0 | 0 | 0
O=C(N[C@H]1CC[C@H](CCNC(=O)C2CC2)O[C@@H]1CO)c1ccccn1 | - | - | - | 0 | - | 0
O=C(NC(=S)Nc1ccccc1C(=O)O)c1cncc(Br)c1 | 0 | 0 | 0 | 0 | 0 | 0
CCCSc1cc(NCCOC(C)=O)c([N+](=O)[O-])c2nonc12 | 0 | 0 | 0 | 0 | 0 | 0
COc1ccccc1/C=C/C(=O)/C=C/c1ccccc1O | 0 | - | 0 | 43.9 | - | 0
N#Cc1ccc(CN(Nc2ccccc2)c2ccccc2)cc1 | 0 | - | - | 0 | - | 0
O=C1/C(=C/c2ccc(N3CCOCC3)o2)SC(=Nc2ccccc2)N1CCc1c[nH]c2ccccc12 | 0 | 0 | 0 | 83.0 | 0 | 0
COc1cccc(-c2nc(NCc3ccccc3)c3ccccc3n2)c1O | 0 | 0 | 0 | 0 | 0 | 0
Cc1ccc2[nH]c(O)c(N=Nc3nc4ccccc4s3)c2c1 | 42 | 0 | 0 | 0 | 0 | 0
Cc1ccccc1C(=O)/C(C#N)=N/Nc1c(C)n(C)n(-c2ccccc2)c1=O | 44.8 | - | 0 | 0 | - | 0
N#Cc1cnn2c(=O)[nH]cnc12 | 0 | - | - | 0 | - | 0
Cc1cc(-c2ccc(N=Nc3c(S(=O)(=O)O)cc4cc(S(=O)(=O)O)cc(N)c4c3O)c(C)c2)ccc1N=Nc1c(S(=O)(=O)O)cc2cc(S(=O)(=O)O)cc(N)c2c1O | - | 78.0 | - | - | 0 | -
Cc1cc(C)nc(SC2=CS(=O)(=O)c3ccccc32)n1 | 0 | 0 | 0 | 0 | 0 | 0
N#CC1=C(N)C(C#N)(C#N)[C@H](c2cccnc2)[C@H]2CN(C(=O)OCc3ccccc3)CC=C12 | 0 | 0 | 0 | 0 | 0 | 0
SC(COCc1ccccc1)CN1CCN(Cc2ccc3c(c2)OCO3)CC1 (centres undefined) | 0 | 0 | 63.5 | 0 | 0 | 0
O=C1NC(=S)SC1=Cc1ccccn1 | 0 | - | - | 0 | - | 0
